Assay results: ChEMBL document CHEMBL1145845, “Acetogenins as selective inhibitors of the human ovarian 1A9 tumor cell line” (2003)
In brackets after ≈: the same amount, converted by molar mass. Activity calls are given as the source filed them.

Tests used:
KB [1] = assay: Effective dose required for inhibitory activity against KB-VIN human tumor cell line.; type: functional; details: read-out: ED50 (the source's name)
Outline: (§1)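 Human tumor lines were grown in RPMI-1640 with 25 mM HEPES, 0.25% sodium bicarbonate, 10% FBS and 100 µg/mL kanamycin. KB-VIN is a vincristine-resistant KB subline, and PTX10 is a 1A9 subline with mutated β-tubulin. Trypsinized cells (1500–7500/well) got compound from DMSO stock for 3 days continuous. Cells were fixed with cold 50% TCA, stained with 0.4% SRB, and read at 562 nm. ED50 is the 50% growth-reduction concentration; not active means ≤5% inhibition at the top concentration.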

A549 [2] = assay: Effective dose required for inhibitory activity against A549 human tumor cell line.; type: functional; details: read-out: ED50 (the source's name); outline: as §1
PC-3 [3] = assay: Effective dose required for inhibitory activity against PC-3 human tumor cell line.; type: functional; details: read-out: ED50 (the source's name); outline: as §1
KB [4] = assay: Effective dose required for inhibitory activity against KB human tumor cell line.; type: functional; details: read-out: ED50 (the source's name); outline: as §1
CAKI-1 [5] = assay: Effective dose required for inhibitory activity against CAK1 human tumor cell line; type: functional; details: read-out: ED50 (the source's name); outline: as §1
1A9 [6] = assay: Percent inhibition against 1A9 human tumor cell line at <0.00008 ug/mL; type: functional
HCT-8 = assay: Effective dose required for inhibitory activity against HCT-8 human tumor cell line.; type: functional; details: read-out: ED50 (the source's name); outline: as §1
1A9/ptx-10 [7] = assay: Effective dose required for inhibitory activity against PTX10 human tumor cell line; type: functional; details: read-out: ED50 (the source's name); outline: as §1
HOS [8] = assay: Effective dose required for inhibitory activity against HOS human tumor cell line.; type: functional; details: read-out: ED50 (the source's name); outline: as §1
SK-MEL-2 [9] = assay: Effective dose required for inhibitory activity against SK-MEL-2 human tumor cell line.; type: functional; details: read-out: ED50 (the source's name); outline: as §1
MCF7 [10] = assay: Effective dose required for inhibitory activity against MCF-7 human tumor cell line.; type: functional; details: read-out: ED50 (the source's name); outline: as §1
CAKI-1 [11] = assay: Effective dose required for inhibitory activity against CAK1 human tumor cell line; Not active; type: functional, cell-based; outline: as §1
1A9 [12] = assay: Percent inhibition against 1A9 human tumor cell line at >10 ug/mL; type: functional
A549 [13] = assay: Effective dose required for inhibitory activity against A549 human tumor cell line; Not active; type: functional, cell-based; outline: as §1
1A9/ptx-10 [14] = assay: Percent inhibition against PTX10 human tumor cell line at >10 ug/mL; type: functional
HOS [15] = assay: Effective dose required for inhibitory activity against HOS human tumor cell line; Not active; type: functional, cell-based; outline: as §1
SK-MEL-2 [16] = assay: Effective dose required for inhibitory activity against SK-MEL-2 human tumor cell line; Not active; type: functional, cell-based; outline: as §1
1A9 [17] = assay: Effective dose required for inhibitory activity against 1A9 human tumor cell line.; type: functional; details: read-out: ED50 (the source's name); outline: as §1
MCF7 [18] = assay: Percent inhibition against MCF-7 human tumor cell line at <5 ug/mL; type: functional
1A9 [19] = assay: Percent inhibition against 1A9 human tumor cell line at 0.10 ug/mL; type: functional
Outline: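 Human ovarian 1A9 cells grown in RPMI-1640 with 25 mM HEPES, 0.25% sodium bicarbonate, 10% FBS and 100 µg/mL kanamycin. Freshly trypsinized cells seeded at 1500–7500/well; compound added from DMSO-diluted stock; 3-day continuous exposure. Cells fixed with cold 50% TCA, stained with 0.4% SRB, dye solubilized, A562 read. Percent growth inhibition given where <50% at highest concentration.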

PC-3 [20] = assay: Effective dose required for inhibitory activity against PC-3 human tumor cell line; Not active; type: functional, cell-based; outline: as §1

| EC50 (PC-3 [3]) [µg/mL] | EC50 (CAKI-1 [5]) [µg/mL] | EC50 (SK-MEL-2 [9]) [µg/mL] | EC50 (1A9 [17]) [µg/mL] | SMILES | EC50 (KB [1]) [µg/mL] | EC50 (A549 [2]) [µg/mL] | EC50 (KB [4]) [µg/mL] | EC50 (HCT-8) [µg/mL] | EC50 (1A9/ptx-10 [7]) [µg/mL] | EC50 (HOS [8]) [µg/mL] | EC50 (MCF7 [10]) [µg/mL] | NA (CAKI-1 [11]) | Inhibition (1A9/ptx-10 [14]) [%] | NA (SK-MEL-2 [16]) | Inhibition (MCF7 [18]) [%] | further results |
| --- | --- | --- | --- | --- | --- | --- | --- | --- | --- | --- | --- | --- | --- | --- | --- | --- |
| > 20 | > 20 | > 20 | 0.96 (≈ 1.65 µM) | CCCCCCCCCCCC[C@@H](O)[C@H]1CC[C@H]([C@H](O)CCCCCCCCCC[C@@H](O)CC2=C[C@H](C)OC2=O)O1 [MURISOLIN] | > 20 | – | > 20 | > 20 | – | – | > 20 | – | 21 | – | – | NA (A549 [13]): inactive; NA (HOS [15]): inactive |
| > 20 | – | – | – | CCCCCCCCC[C@H](O)[C@@H]1CC[C@H]([C@H]2CC[C@@H](CCCCCCCCCC[C@H](O)CC3=C[C@H](C)OC3=O)O2)O1 | > 20 | > 20 | > 20 | > 20 | – | > 20 | > 20 | inactive | 23 | inactive | – | inhibition at 0.1 µg/mL (1A9 [19]): 47% |
| 9.2 (≈ 14.7 µM) | 15.3 (≈ 24.5 µM) | 14.1 (≈ 22.6 µM) | 0.078 (≈ 0.125 µM) | CCCCCCCCCCCC[C@H](O)[C@@H]1CC[C@@H]([C@@H](O)CCCCCCC(O)CCCCC[C@@H](O)CC2=C[C@H](C)OC2=O)O1 (stereo partly drawn) [ANNOMONTACIN] | 13.7 (≈ 21.9 µM) | 11.8 (≈ 18.9 µM) | 9.2 (≈ 14.7 µM) | 13.7 (≈ 21.9 µM) | 6.8 (≈ 10.9 µM) | 14.1 (≈ 22.6 µM) | – | – | – | – | 51 | – |
| 7.8 (≈ 13.1 µM) | 16.3 (≈ 27.3 µM) | 13.1 (≈ 21.9 µM) | 0.5 (≈ 0.838 µM) | CCCCCCCCCCCC[C@@H](O)[C@H]1CC[C@H]([C@H](O)CCCCCC(O)CCCC[C@@H](O)CC2=C[C@H](C)OC2=O)O1 (stereo partly drawn) | 17 (≈ 28.5 µM) | 12 (≈ 20.1 µM) | 11.8 (≈ 19.8 µM) | 14.2 (≈ 23.8 µM) | 9.3 (≈ 15.6 µM) | 13.1 (≈ 21.9 µM) | – | – | – | – | 57 | – |

| SMILES | EC50 (PC-3 [3]) [µg/mL] | EC50 (CAKI-1 [5]) [µg/mL] | EC50 (SK-MEL-2 [9]) [µg/mL] | EC50 (1A9 [17]) [µg/mL] | EC50 (KB [1]) [µg/mL] | EC50 (A549 [2]) [µg/mL] | EC50 (KB [4]) [µg/mL] | EC50 (HCT-8) [µg/mL] | EC50 (1A9/ptx-10 [7]) [µg/mL] | EC50 (HOS [8]) [µg/mL] | EC50 (MCF7 [10]) [µg/mL] | NA (CAKI-1 [11]) | Inhibition (1A9/ptx-10 [14]) [%] | NA (SK-MEL-2 [16]) | Inhibition (MCF7 [18]) [%] | further results |
| --- | --- | --- | --- | --- | --- | --- | --- | --- | --- | --- | --- | --- | --- | --- | --- | --- |
| CCCCCCCCCC[C@@H](O)[C@@H]1CC[C@@H]([C@@H]2CC[C@@H]([C@H](O)CCCCCCCCCC(O)CC3=CC(C)OC3=O)O2)O1 (stereo partly drawn) [BULLATACIN] | 14.3 (≈ 23.5 µM) | 16.8 (≈ 27.6 µM) | 17.1 (≈ 28.1 µM) | – | 16.1 (≈ 26.4 µM) | 13.3 (≈ 21.8 µM) | 10 (≈ 16.4 µM) | 14.9 (≈ 24.5 µM) | 8 (≈ 13.1 µM) | 11.9 (≈ 19.5 µM) | 8.4 (≈ 13.8 µM) | – | – | – | – | Inhibition (1A9 [6]): 55% |
| CCCCC/C=C\CCC(O)C(O)CCCC[C@@H](O)[C@@H]1CC[C@@H](CCCCCCCCCCCCC2=C[C@H](C)OC2=O)O1 (stereo partly drawn) | > 20 | – | – | – | > 20 | – | > 20 | > 20 | – | – | > 20 | inactive | 13 | inactive | – | Inhibition (1A9 [12]): 39%; NA (A549 [13]): inactive; NA (HOS [15]): inactive |
| CCCCCCCCCCCC[C@@H](O)[C@H]1CC[C@H]([C@H](O)CCCCC(O)CCCCCCCC2=C[C@H](C)OC2=O)O1 (stereo partly drawn) | 8.1 (≈ 13.9 µM) | 13.9 (≈ 23.9 µM) | 14.2 (≈ 24.4 µM) | 0.1 (≈ 0.172 µM) | 12.5 (≈ 21.5 µM) | 9.8 (≈ 16.9 µM) | 7.6 (≈ 13.1 µM) | 10.8 (≈ 18.6 µM) | 5 (≈ 8.61 µM) | 9.8 (≈ 16.9 µM) | – | – | – | – | 55 | – |
| CCCCCCCCCCCC[C@@H](O)[C@H]1CC[C@H]([C@H](O)CCCCCCCCCCCCC2=C[C@H](C)OC2=O)O1 [REL-SOLAMIN] | – | – | – | 7.8 (≈ 13.8 µM) | > 20 | > 20 | > 20 | > 20 | – | > 20 | > 20 | inactive | 18 | inactive | – | NA (PC-3 [20]): inactive |
